From PubChem
In the library only some 3.2% were active in any assay of this set; here they are far more common.
Bim-Mcl-1: inhibitors of Bim peptide binding to Mcl-1, primary screen, biochemical, bead-based flow cytometry, multiplex. Bim peptide-Mcl-1 binding. inhibition, % at 10 µM. AID 1009, 2008. 190,000 compounds, 0.1% hits; in the data active = inhibition above about 40%;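 also: 0% = no compound tracer wells and 100% = peptide blocker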
14-3-3 Bad inh: inhibitors of 14-3-3 zeta/Bad binding, primary screen, biochemical, TR-FRET, bovine 14-3-3 zeta; inhibition, % at 21.7 µM; TR-FRET 14-3-3zeta/Dy647-pBad peptide displacement, 1 h; 220,000 compounds, 0.71% hits;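 active = inhibition above about 70%, limit read from the data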;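 also: 0% = full 14-3-3 plus peptide FRET controls and 100% = background without 14-3-3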
Target sequence (P63103 whole entry, looked up): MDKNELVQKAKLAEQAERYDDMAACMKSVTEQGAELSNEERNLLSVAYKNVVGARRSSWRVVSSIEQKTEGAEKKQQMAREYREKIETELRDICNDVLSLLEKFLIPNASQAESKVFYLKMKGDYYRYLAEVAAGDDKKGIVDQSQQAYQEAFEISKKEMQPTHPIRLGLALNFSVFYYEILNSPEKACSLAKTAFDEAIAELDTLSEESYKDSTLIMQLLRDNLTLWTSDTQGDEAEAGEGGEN
Mcl1-Bid inh: Mcl-1/Bid binding inhibitors, primary screen, biochemical, TR-FRET, 1536-well. Induced myeloid leukemia cell differentiation protein Mcl-1 (Homo sapiens), Q07820. TR-FRET Mcl-1/Bid-Dy647 peptide binding. inhibition, % at 21.7 µM. 220,000 compounds, 0.97% hits. AID 1021, 2008;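 active = compounds that cut the binding signal by more than half at the single screening dose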;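 also: His-tagged Mcl-1 with europium anti-His antibody binding Bid BH3 peptide; 0% = Mcl-1 plus peptide wells and 100% = peptide-only wells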
Hck Nef HTS: inhibitors of Nef-activated human Hck kinase, primary screen, biochemical, Z-Lyte FRET, 384-well, Hck-YEEI. Tyrosine-protein kinase HCK (Homo sapiens), P08631. Recombinant Hck-YEEI plus Nef, Z-Lyte FRET kinase assay. inhibition, % at 20 µM. 220,000 compounds, 0.68% hits;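 active = Hck-Nef kinase inhibition above about 50%, limit read from the data; inactive = inhibition below that limit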;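 also: 0% = DMSO with Hck plus Nef and 100% = Hck alone without Nef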
Biofilm kill mix: clotrimazole potentiators killing C. albicans biofilm, primary screen, 4-compound mixtures | AID 1242, 2008 | C. albicans biofilm persisters + clotrimazole, fluorescence viability; primary screen in compound mixtures of four per well | inhibition, % at 7.6 µM | 120,000 compounds, 0.02% hits;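 active = inhibition above 30.3% in the primary screen of four-compound pools, then above 30% when the compound was retested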;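 also: compounds exposed to preformed 24 h biofilms for 48 h; 0% = untreated biofilm control and 100% = clotrimazole plus chlorhexidine kill blank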
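Test system: C. albicans biofilms. Buffer or medium: RPMI/MOPS medium, pH 7.0. Timing: 48 h compound exposure at 37 °C. Technique: Alamar Blue fluorescence. Evaluation: percent inhibition of biofilm viability.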
Mcl1-Noxa inh: Mcl-1/Noxa binding inhibitors, primary screen, biochemical, TR-FRET, 1536-well; TR-FRET Mcl-1/Noxa peptide binding, 2 h; inhibition, % at 21.7 µM; 220,000 compounds, 1.5% hits;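 active = compounds that cut the protein-peptide binding signal by more than 50% relative to plate controls in a single-dose test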;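 also: His-tagged Mcl-1 with rhodamine Noxa BH3 peptide and terbium anti-His antibody; 0% = Mcl-1 plus Noxa peptide wells and 100% = peptide-only wells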
* marks the source's active call; other numbers are inactive results.

For COc1ccc(-c2cc(C(F)(F)F)nc(N3CCOCC3)n2)cc1OC the results were Bim-Mcl-1 6, 14-3-3 Bad inh -1, Mcl1-Bid inh 91*, Hck Nef HTS 3 and Mcl1-Noxa inh 14.
`O=C(NCCCN1CCN(CCCNC(=O)c2cc([N+](=O)[O-])ccc2Cl)CC1)c1cc([N+](=O)[O-])ccc1Cl` gave Bim-Mcl-1 2, 14-3-3 Bad inh 37, Mcl1-Bid inh 20, Hck Nef HTS 0, Biofilm kill mix 7 and Mcl1-Noxa inh 25.
`CC1(C)C(=O)Nc2ccccc2N1C(=O)COc1ccc(S(=O)(=O)N2CCOCC2)cc1Cl` gave Bim-Mcl-1 -5, 14-3-3 Bad inh 4, Mcl1-Bid inh -19, Hck Nef HTS 6 and Mcl1-Noxa inh 56*.
CCOC(=O)c1cc2c(=O)n3ccccc3nc2n(CC2CCCO2)c1=NC(C)=O (stereo not drawn) was read as Hck Nef HTS 193*.
For CC1CCCN(C(=O)CCCn2c(=S)[nH]c3ccccc3c2=O)C1 (stereo not drawn) the results were Bim-Mcl-1 -6, 14-3-3 Bad inh -1, Mcl1-Bid inh -23, Hck Nef HTS 1 and Mcl1-Noxa inh 1.
O=C(Nc1ccc2[nH]c(=S)sc2c1)c1ccccc1 was read as Bim-Mcl-1 -10, 14-3-3 Bad inh -14, Mcl1-Bid inh -31, Hck Nef HTS 3, Biofilm kill mix 13 and Mcl1-Noxa inh 43.
Screening COc1ccccc1C1CC(c2ccccc2)Nc2ncnn21 (stereo not drawn) returned Bim-Mcl-1 -4, 14-3-3 Bad inh 0, Mcl1-Bid inh 97*, Hck Nef HTS 0 and Mcl1-Noxa inh 14.
`Cc1cc(/C=C2\SC(=S)NC2=O)c(C)n1-c1ccc(O)cc1` gave 14-3-3 Bad inh 6, Mcl1-Bid inh -84, Hck Nef HTS 30, Biofilm kill mix 19 and Mcl1-Noxa inh 29.
COc1cc(/C=N\NC(=O)c2ccc(C)nc2)ccc1OC(=O)c1ccc2c(c1)OCO2 was read as Bim-Mcl-1 2, 14-3-3 Bad inh 74*, Mcl1-Bid inh 23, Hck Nef HTS 13, Biofilm kill mix 18 and Mcl1-Noxa inh -45.
Screening CC1CC(=O)NN1C(=O)c1ccccc1 (stereo not drawn) returned 14-3-3 Bad inh 4, Mcl1-Bid inh -12, Hck Nef HTS 12, Biofilm kill mix -1 and Mcl1-Noxa inh -7.
For O=C1C(C2=NC(C(=O)O)C3C(=O)N(c4ccc(Cl)cc4)C(=O)C23)=C(O)c2ccccc21 (stereo not drawn) the results were Bim-Mcl-1 -1, 14-3-3 Bad inh -4, Mcl1-Bid inh -21, Hck Nef HTS 0 and Mcl1-Noxa inh 63*.
`Cc1nn(C)c(Sc2ccccc2N)c1[N+](=O)[O-]` gave Bim-Mcl-1 -1, 14-3-3 Bad inh -7, Mcl1-Bid inh -44, Hck Nef HTS 27, Biofilm kill mix 1 and Mcl1-Noxa inh 9.
Nc1ccc(C(=O)OCC(=O)Nc2ccc3c(c2)OCO3)cc1[N+](=O)[O-] was read as Bim-Mcl-1 0, 14-3-3 Bad inh 11, Mcl1-Bid inh -33, Hck Nef HTS 4, Biofilm kill mix -8 and Mcl1-Noxa inh 52*.
Screening Cc1cc(/C=C2/C(=O)NN(c3ccccc3)C2=O)c(C)n1-c1ccc(O)cc1 returned Bim-Mcl-1 -2, 14-3-3 Bad inh -11, Mcl1-Bid inh -31, Hck Nef HTS 3, Biofilm kill mix 18 and Mcl1-Noxa inh 14.
For CCc1cc(=O)oc2c(CN3CCCC3)c(O)c(Cl)cc12 the results were Hck Nef HTS 102*.
`Cc1ccc(/C=N/NC(=O)c2cc3c(ccc4ccccc43)o2)cc1[N+](=O)[O-]` gave Bim-Mcl-1 0, 14-3-3 Bad inh 67, Mcl1-Bid inh 76*, Hck Nef HTS 6 and Mcl1-Noxa inh 26.
Screening C/C(=C/CCC(C)C1CCC2(C)C3CCC4C(C)(C)C(=O)CCC4(C)C3=CCC12C)C(=O)O (stereo not drawn) returned 14-3-3 Bad inh -3, Mcl1-Bid inh -42, Hck Nef HTS 26, Biofilm kill mix 11 and Mcl1-Noxa inh 41.
